Experimental data as given in PMC5613298 (Biochemistry and Biophysics Reports, 2016).
Like-named read-outs stand apart in the source and are kept apart here. Blank lines part the entries; values can stand above or below the compound they belong to. Starred links: 1 amine or outer side, 2 acyl side, 3 side chain; linkers in the order of their positions; H or OH if unused. Non-standard residues stand in square brackets, D forms with d. Residues, ends and D or L forms follow the SMILES beside them. Trp(7-aza) = N[C@@H](Cc1c[nH]c2ncccc12)C(=O)O; X1 = O=C([C@H](Cc1n[nH]c2ncccc12)N[*:1])[*:2]

Key:
[1] = time-resolved fluorescence; format: physicochemical
How it was run: (§1)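 Lifetimes measured by time-correlated single-photon counting, with two sources. One used hydrogen-lamp excitation (about 300 ps resolution). The other used 310 nm third-harmonic excitation from 930 nm femtosecond pulses (82 MHz) with a microchannel-plate detector (about 15 ps resolution). Emission was collected at right angles through a 54.7° polarizer. Decays were fitted to sums of exponentials with the instrument response deconvolved.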

[2] = steady-state absorption and emission spectroscopy, free in solution; format: physicochemical; conditions: for λabs: neutral water; for λem, normal / N(1)-H emission: neutral water (peptides: neutral Tris buffer); for λem, second band (N(2)-H emission) / λem, third band (N(7)-H tautomer emission): neutral water / neutral Tris buffer
How it was run: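 Absorption recorded on a UV-vis spectrophotometer. Emission recorded on a fluorimeter with wavelength-calibrated excitation and emission response. Peptide concentration was set spectrophotometrically from the extinction coefficient of its single Trp or Trp-analogue residue.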

[3] = cited from earlier work
CD spectrum = format: physicochemical; conditions: Fig. S2
[4] = biological target: T1, bovine brain calmodulin (CaM) (Bos taurus, UniProt P62157); experiment: steady-state emission spectra upon titration with CaM; format: binding; conditions: for λem, N(1)-H emission: bound to CaM, pH 7.5 Tris buffer; for environment around Trp analogue upon binding CaM: deduced from steady-state emission; for λabs: in presence of CaM
How it was run: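 Peptide at 1 µM in 5 mM Tris-HCl, pH 7.5, 1.0 mM CaCl₂, 25 °C. CaM added stepwise to 6 µM final, with 1 min stirring and 10 min equilibration per step. Full emission spectra recorded on a calibrated fluorimeter, corrected for dilution, each an average of three replicates. Peptide and CaM concentrations were set from Trp and Tyr absorption extinction coefficients.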

[5] = biological target: T1, bovine brain calmodulin (CaM); experiment: CaM binding by fluorescence titration; conditions: for increase in CaM binding affinity on replacing Trp: relative to Baa (210±10 pM)
[6] = biological target: T1, bovine brain calmodulin (CaM); experiment: time-resolved fluorescence; format: binding; conditions: peptide-CaM complex, ±0.03 ns uncertainty
How it was run: as §1

[7] = cited from earlier work; remark: listed apart in the source
[8] = free, neutral water, λmon not given, ±0.03 ns uncertainty
[9] = free, neutral water, λmon 320 nm, ±0.03 ns uncertainty
[10] = free, neutral water, λmon 550 nm, ±0.03 ns uncertainty
[11] = free, neutral water, λmon 380 nm
[12] = free, neutral water, λmon 380 nm, ±0.03 ns uncertainty
[13] = free, neutral water, λmon 540 nm, ±0.03 ns uncertainty

τ [1, 8]: 0.91 ns | λabs [2]: 288 nm | λem, normal / N(1)-H emission [2]: 386 nm
Compound: c1cnc2[nH]ccc2c1 [7-azaindole]
lifetime ([3]; in DMSO): 9.3 ns | lifetime ([3]; in acetonitrile): 5.7 ns

Compound: CC(=O)N[C@@H](CC(C)C)C(=O)N[C@@H](CCCCN)C(=O)N[C@@H](Cc1c[nH]c2ncccc12)C(=O)N[C@@H](CCCCN)C(=O)N[C@@H](CCCCN)C(=O)N[C@@H](CC(C)C)C(=O)N[C@@H](CC(C)C)C(=O)N[C@@H](CCCCN)C(=O)N[C@@H](CC(C)C)C(=O)N[C@@H](CC(C)C)C(=O)N[C@@H](CCCCN)C(=O)N[C@@H](CCCCN)C(=O)N[C@@H](CC(C)C)C(=O)N[C@@H](CC(C)C)C(=O)N[C@@H](CCCCN)C(=O)N[C@@H](CC(C)C)C(=O)NCC(N)=O [(7-aza)Trp-Baa] (Ac-LK[Trp(7-aza)]KKLLKLLKKLLKLG-NH2)
secondary structure by CD (CD spectrum): α-helix structure | τ, normal (N(1)-H) emission lifetime ([1]; free peptide, neutral Tris buffer, λmon 400 nm, ±0.03 ns uncertainty): 0.65 ns | λem, N(1)-H emission ([4]; 1.0 mM CaCl2): 358 nm | environment around Trp analogue upon binding CaM [4]: less polar environment | λabs [4]: 300 nm | λabs [2]: 300 nm | λem, normal / N(1)-H emission [2]: 400 nm | Kd [5]: 0.109 ± 0.005 nM | τ, normal (N(1)-H) emission lifetime ([6]; λmon 360 nm (text: 358 nm emission)): 7.35 ns

Compound: CC(=O)N[C@@H](CC(C)C)C(=O)N[C@@H](CCCCN)C(=O)N[C@@H](Cc1n[nH]c2ncccc12)C(=O)N[C@@H](CCCCN)C(=O)N[C@@H](CCCCN)C(=O)N[C@@H](CC(C)C)C(=O)N[C@@H](CC(C)C)C(=O)N[C@@H](CCCCN)C(=O)N[C@@H](CC(C)C)C(=O)N[C@@H](CC(C)C)C(=O)N[C@@H](CCCCN)C(=O)N[C@@H](CCCCN)C(=O)N[C@@H](CC(C)C)C(=O)N[C@@H](CC(C)C)C(=O)N[C@@H](CCCCN)C(=O)N[C@@H](CC(C)C)C(=O)NCC(N)=O [(2,7-aza)Trp-Baa] (Ac-LK[X1]KKLLKLLKKLLKLG-NH2)
secondary structure by CD (CD spectrum): α-helix structure | τ, N(1)-H emission lifetime ([1]; free peptide in water, λmon 330 nm, ±0.03 ns uncertainty): 0.21 ns | λem, N(1)-H emission ([4]; 1.0 mM CaCl2): 340 nm | environment around Trp analogue upon binding CaM [4]: water scant environment | λabs [4]: 300 nm | change of N(1)-H emission at 340 nm upon titration with CaM ([4]; pH 7.5 Tris, 1.0 mM CaCl2): increase of the N(1)-H emission | λabs [2]: 300 nm | λem, normal / N(1)-H emission [2]: 340 nm | λem, second band (N(2)-H emission) [2]: 380 nm | λem, third band (N(7)-H tautomer emission) [2]: 500 nm | Kd [5]: 0.045 ± 0.002 nM | τ, N(1)-H emission lifetime ([6]; λmon 330 nm): 1.10 ns

Compound: Ac-LKWKKLLKLLKKLLKLG-NH2 [Baa]
secondary structure by CD (CD spectrum): α-helix structure

Compound: N[C@@H](Cc1c[nH]c2ncccc12)C(=O)O [(7-aza)Trp, 7-azatryptophan]
emission maximum ([7]; in tetrahydrofuran): 350 nm | τ [1, 8]: 0.65 ns | λabs [2]: 289 nm | λem, normal / N(1)-H emission [2]: 400 nm | increase in CaM binding affinity on replacing Trp [5]: 1.9 times

τ [1, 9]: 0.22 ns | τ ([1]; free, neutral water, λmon 400 nm, ±0.03 ns uncertainty): 10.10 ns | τ, decay component [1, 10]: 1.30 ns | τ, rise component [1, 10]: 0.21 ns | λabs [2]: 295 nm | λem, normal / N(1)-H emission [2]: 335 nm | λem, second band (N(2)-H emission) [2]: 370 nm | λem, third band (N(7)-H tautomer emission) [2]: 495 nm
Compound: c1cnc2[nH]ncc2c1 [2,7-diazaindole]

Compound: N[C@@H](Cc1n[nH]c2ncccc12)C(=O)O [(2,7-aza)Trp, 2,7-diazatryptophan]
N(7)-H tautomer emission ([7]; water rich environments): 500 nm | τ [1, 9]: 0.26 ns | percentage of τ component 1 [1, 11]: 12% | percentage of τ component 2 [1, 11]: 88% | τ, component 1 [1, 12]: 0.27 ns | τ, component 2 [1, 12]: 10.07 ns | τ, decay component [1, 13]: 0.58 ns | τ, rise component [1, 13]: 0.26 ns | λabs [2]: 300 nm | λem, normal / N(1)-H emission [2]: 340 nm | λem, second band (N(2)-H emission) [2]: 380 nm | λem, third band (N(7)-H tautomer emission) [2]: 500 nm | increase in CaM binding affinity on replacing Trp [5]: 4.7 times
